# Calls of active or inactive are those of the source. The calls are words filed in the database; no cut-off is given here.
# Target: T1, Diacylglycerol lipase-alpha (Mus musculus) (UniProt Q6WQJ1)
# T1 sequence (whole entry): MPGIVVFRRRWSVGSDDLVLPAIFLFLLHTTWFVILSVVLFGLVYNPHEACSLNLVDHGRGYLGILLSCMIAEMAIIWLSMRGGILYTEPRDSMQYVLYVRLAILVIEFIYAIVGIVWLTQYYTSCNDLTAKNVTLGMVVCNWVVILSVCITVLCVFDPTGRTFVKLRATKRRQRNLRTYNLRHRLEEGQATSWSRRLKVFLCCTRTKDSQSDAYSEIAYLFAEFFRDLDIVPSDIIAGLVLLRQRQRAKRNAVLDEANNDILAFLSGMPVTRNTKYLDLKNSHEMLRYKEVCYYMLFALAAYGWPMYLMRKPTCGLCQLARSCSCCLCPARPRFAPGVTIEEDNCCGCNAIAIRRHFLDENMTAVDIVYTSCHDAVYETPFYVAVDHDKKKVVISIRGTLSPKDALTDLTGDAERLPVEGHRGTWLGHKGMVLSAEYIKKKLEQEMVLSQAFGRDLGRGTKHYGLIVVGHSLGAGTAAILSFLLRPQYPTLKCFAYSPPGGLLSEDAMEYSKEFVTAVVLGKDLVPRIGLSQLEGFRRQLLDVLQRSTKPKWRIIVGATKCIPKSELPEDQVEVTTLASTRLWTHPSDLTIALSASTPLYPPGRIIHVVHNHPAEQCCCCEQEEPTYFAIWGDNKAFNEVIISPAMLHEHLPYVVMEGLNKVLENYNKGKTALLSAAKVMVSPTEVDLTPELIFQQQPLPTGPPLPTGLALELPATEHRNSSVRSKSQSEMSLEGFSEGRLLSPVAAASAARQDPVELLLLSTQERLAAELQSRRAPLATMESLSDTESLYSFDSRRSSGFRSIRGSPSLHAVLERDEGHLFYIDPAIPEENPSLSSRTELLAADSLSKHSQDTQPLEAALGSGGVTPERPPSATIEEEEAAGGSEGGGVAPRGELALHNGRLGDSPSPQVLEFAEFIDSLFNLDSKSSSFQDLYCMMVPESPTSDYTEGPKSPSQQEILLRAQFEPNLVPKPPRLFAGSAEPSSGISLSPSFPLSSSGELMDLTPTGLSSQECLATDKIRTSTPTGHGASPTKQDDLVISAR
# Experiment: Inhibition of MB064 labeling of DAGLalpha in mouse brain homogenates by activity based protein profiling assay
# Conditions: not given
row,Structure (SMILES),inhibition
1,CC1(C)CCc2cc(S(=O)(=O)N(CC(=O)O)Cc3cccc(Oc4ccccc4)c3)ccc2O1,Dose-dependent effect
2,CC1(C)CCc2cc(S(=O)(=O)N(CC(=O)O)Cc3ccc(Oc4ccc(C(F)(F)F)cn4)cc3)ccc2O1,Dose-dependent effect
3,CC1(C)CCc2cc(S(=O)(=O)N(CC(=O)O)Cc3ccc(Oc4ccccc4)cc3)ccc2O1,Dose-dependent effect

# Target: T2, Diacylglycerol lipase-alpha (Homo sapiens, UniProt Q9Y4D2)
# T2 sequence (Q9Y4D2 whole entry): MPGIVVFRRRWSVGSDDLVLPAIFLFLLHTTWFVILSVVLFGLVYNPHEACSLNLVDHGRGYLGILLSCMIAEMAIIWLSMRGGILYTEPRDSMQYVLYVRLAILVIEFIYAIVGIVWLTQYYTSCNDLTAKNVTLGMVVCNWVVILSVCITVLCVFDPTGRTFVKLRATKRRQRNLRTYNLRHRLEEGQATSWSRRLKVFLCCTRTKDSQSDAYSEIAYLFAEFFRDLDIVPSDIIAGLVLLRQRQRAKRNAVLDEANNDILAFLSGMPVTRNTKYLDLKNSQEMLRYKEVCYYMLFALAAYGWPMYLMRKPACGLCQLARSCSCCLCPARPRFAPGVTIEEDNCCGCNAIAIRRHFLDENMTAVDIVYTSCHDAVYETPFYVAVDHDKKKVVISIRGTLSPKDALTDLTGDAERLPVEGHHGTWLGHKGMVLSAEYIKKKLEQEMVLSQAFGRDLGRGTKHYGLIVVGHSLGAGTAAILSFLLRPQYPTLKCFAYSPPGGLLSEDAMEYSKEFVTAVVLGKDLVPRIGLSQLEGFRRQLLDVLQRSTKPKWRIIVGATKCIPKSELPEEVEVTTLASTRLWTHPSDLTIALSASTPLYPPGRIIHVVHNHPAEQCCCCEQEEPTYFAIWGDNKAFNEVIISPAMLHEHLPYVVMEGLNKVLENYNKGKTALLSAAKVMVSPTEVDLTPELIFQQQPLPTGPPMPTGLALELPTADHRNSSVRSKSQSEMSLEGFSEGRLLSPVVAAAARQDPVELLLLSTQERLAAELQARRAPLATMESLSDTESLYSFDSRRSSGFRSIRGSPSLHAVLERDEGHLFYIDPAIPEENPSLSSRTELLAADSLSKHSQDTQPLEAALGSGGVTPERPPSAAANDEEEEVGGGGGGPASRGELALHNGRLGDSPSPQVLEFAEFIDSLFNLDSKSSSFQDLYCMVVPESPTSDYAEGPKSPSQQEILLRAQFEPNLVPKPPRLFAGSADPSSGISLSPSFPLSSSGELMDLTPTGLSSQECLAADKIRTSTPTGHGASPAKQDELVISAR
# Experiment: Inhibition of human DAGLalpha expressed in HEK293T cell membranes
# Type: cell-based, HEK-293T
# Conditions: not given
# How it was run: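 Colorimetric biochemical assay using para-nitrophenylbutyrate as substrate with membranes from HEK293 cells overexpressing human DAGL-α.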
row,Structure (SMILES),IC50 [nM]
1,O=C(O)CN(Cc1ccc(Oc2ccc(C(F)(F)F)cn2)cc1)C(=O)c1ccc(Cl)cc1,> 10000
2,CC1(C)CCc2cc(S(=O)(=O)N(CC(=O)NCCOCCN)Cc3ccc(Oc4ccccc4)cc3)ccc2O1,> 10000
3,CC1(C)CCc2cc(S(=O)(=O)N(CC(=O)O)Cc3ccc(Oc4ccc(C(F)(F)F)cn4)cc3)ccc2O1,65
4,CC1(C)CCc2cc(S(=O)(=O)N(CCO)Cc3cccc(Oc4ccccc4)c3)ccc2O1,> 10000
5,CC1(C)CCc2cc(S(=O)(=O)N(CC(=O)O)Cc3ccc(Oc4ccccc4)cc3)ccc2O1,18
6,CC1(C)CCc2cc(S(=O)(=O)N(CC(N)=O)Cc3cccc(Oc4ccccc4)c3)ccc2O1,> 10000
7,CC1(C)CCc2cc(S(=O)(=O)N(CC(=O)O)Cc3cccc(Oc4ccc(C(F)(F)F)cn4)c3)ccc2O1,143
8,CC1(C)CCc2cc(S(=O)(=O)N(CC#N)Cc3cccc(Oc4ccccc4)c3)ccc2O1,> 10000
9,CC1(C)CCc2cc(S(=O)(=O)N(Cc3cccc(Oc4ccccc4)c3)Cc3nnn[nH]3)ccc2O1,> 10000
10,CC1(C)CCc2cc(S(=O)(=O)N(CCOC(=O)N3CCCCC3)Cc3cccc(Oc4ccccc4)c3)ccc2O1,> 10000

# The next lines start with the values.
row,IC50 [nM],Structure (SMILES)
1,66,O=C(O)CN(Cc1ccc(Oc2ccccc2)cc1)S(=O)(=O)c1ccc(Cl)cc1
2,91,O=C(O)CN(Cc1cccc(Oc2ccccc2)c1)S(=O)(=O)c1ccc(Cl)cc1
3,56,CC1(C)CCc2cc(S(=O)(=O)N(CC(=O)O)Cc3cccc(Oc4ccccc4)c3)ccc2O1
4,1600,O=C(O)CN(Cc1cccc(Oc2ccccc2)c1)S(=O)(=O)c1c(Cl)cccc1Cl
5,512,CC1(C)CCc2cc(S(=O)(=O)N(CCN)Cc3ccc(Oc4ccccc4)cc3)ccc2O1
6,> 10000,O=C(O)CN(Cc1ccc(Oc2ccccc2)cc1)C(=O)c1ccc(Cl)cc1
7,185,CC1(C)CCc2cc(S(=O)(=O)N(CC(=O)O)Cc3ccccc3Oc3ccccc3)ccc2O1
8,> 10000,O=C(O)CN(Cc1ccc(Oc2ccccc2)cc1)C(=O)c1c(Cl)cccc1Cl
9,302,O=C(O)CN(Cc1ccc(Oc2ccc(C(F)(F)F)cn2)cc1)S(=O)(=O)c1ccc(Cl)cc1
10,695,O=C(O)CN(Cc1ccc(Oc2ccccc2)cc1)S(=O)(=O)c1c(Cl)cccc1Cl
11,> 10000,COC(=O)CN(Cc1ccc(Oc2ccccc2)cc1)S(=O)(=O)c1ccc2c(c1)CCC(C)(C)O2

# Target: T3, Monoacylglycerol lipase ABHD6 (Homo sapiens) (UniProt Q9BV23)
# T3 sequence (whole entry): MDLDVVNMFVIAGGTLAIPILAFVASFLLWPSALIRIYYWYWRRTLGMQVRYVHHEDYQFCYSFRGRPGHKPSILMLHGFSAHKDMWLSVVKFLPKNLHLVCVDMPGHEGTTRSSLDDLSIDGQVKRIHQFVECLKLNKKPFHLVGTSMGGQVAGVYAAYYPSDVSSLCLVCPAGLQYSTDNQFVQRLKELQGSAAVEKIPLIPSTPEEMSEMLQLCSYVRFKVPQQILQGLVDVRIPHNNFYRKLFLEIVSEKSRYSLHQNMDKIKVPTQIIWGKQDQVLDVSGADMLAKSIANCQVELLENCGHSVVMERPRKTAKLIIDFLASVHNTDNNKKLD
# Experiment: (§1) Inhibition of human ABHD6 expressed in HEK293T cell membranes assessed as reduction in glycerol production using 2-arachidonoyl glycerol substrate
# Type: cell-based
# Conditions: HEK-293T
# How it was run: (§2)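 Human ABHD6 membranes from transiently transfected HEK293T (0.04 µg/µL final) in HEMNB buffer, pH 7.4, preincubated 30 min with inhibitor. 2-AG (25 µM) added with glycerol kinase/GPO/HRP (0.2 U/mL), 0.125 mM ATP and 10 µM Amplifu Red. Resorufin fluorescence read every 5 min for 75 min at 21°C; slopes over 10–35 min, normalized; N = 2, n = 2.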
row,Structure (SMILES),inhibition
1,CC1(C)CCc2cc(S(=O)(=O)N(CC(=O)O)Cc3cccc(Oc4ccccc4)c3)ccc2O1,Dose-dependent effect
2,CC1(C)CCc2cc(S(=O)(=O)N(CC(=O)O)Cc3ccc(Oc4ccc(C(F)(F)F)cn4)cc3)ccc2O1,Dose-dependent effect
3,CC1(C)CCc2cc(S(=O)(=O)N(CC(=O)O)Cc3ccc(Oc4ccccc4)cc3)ccc2O1,Dose-dependent effect

# Target: T4, Monoacylglycerol lipase ABHD6 (Homo sapiens, UniProt Q9BV23)
# T4 sequence (Q9BV23 whole entry): T3 sequence (whole entry)
# Experiment: as §1
# Type: cell-based, HEK-293T
# Conditions: not given
# How it was run: as §2
row,Structure (SMILES),Ki [nM]
1,CC1(C)CCc2cc(S(=O)(=O)N(CC(=O)O)Cc3cccc(Oc4ccccc4)c3)ccc2O1,18300
2,CC1(C)CCc2cc(S(=O)(=O)N(CC(=O)O)Cc3ccc(Oc4ccc(C(F)(F)F)cn4)cc3)ccc2O1,2700
3,CC1(C)CCc2cc(S(=O)(=O)N(CC(=O)O)Cc3ccc(Oc4ccccc4)cc3)ccc2O1,800

# Target: T2, Diacylglycerol lipase-alpha
# Experiment: Inhibition of human DAGLalpha expressed in HEK293T cell membranes assessed as reduction in hydrolysis of inhibition of [14C]-sn-1-oleoyl-2-arachidonoyl-glycerol
# Type: cell-based, HEK-293T
# Conditions: not given
row,Structure (SMILES),Ki [nM]
1,CC1(C)CCc2cc(S(=O)(=O)N(CC(=O)O)Cc3ccc(Oc4ccccc4)cc3)ccc2O1,700

# Target: T1, Diacylglycerol lipase-alpha (Mus musculus)
# Experiment: (§3) Inhibition of MB064 labeling of DAGLalpha in mouse brain homogenates by activity based protein profiling assay
# Type: tissue-based
# Conditions: not given
# How it was run: (§4)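 Endogenous DAGL-α in mouse brain membrane proteome: inhibitors at a range of concentrations, 30 min at rt, then probe 1 for 10 min at rt. Quenched in SDS sample buffer, resolved on 10% SDS-PAGE, fluorescence scanned. Remaining activity taken from integrated band intensity; IC50 from dose-response curve (SEM, n = 3).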
row,Structure (SMILES),inhibition
1,CC1(C)CCc2cc(S(=O)(=O)N(CC(=O)O)Cc3cccc(Oc4ccccc4)c3)ccc2O1,Dose-dependent effect
2,CC1(C)CCc2cc(S(=O)(=O)N(CC(=O)O)Cc3ccc(Oc4ccc(C(F)(F)F)cn4)cc3)ccc2O1,Dose-dependent effect
3,CC1(C)CCc2cc(S(=O)(=O)N(CC(=O)O)Cc3ccc(Oc4ccccc4)cc3)ccc2O1,Dose-dependent effect

# Target: T5, Diacylglycerol lipase-alpha (Mus musculus, UniProt Q6WQJ1)
# T5 sequence (Q6WQJ1 whole entry): T1 sequence (whole entry)
# Experiment: as §3
# Type: tissue-based
# Conditions: not given
# How it was run: as §4
row,Structure (SMILES),IC50 [nM]
1,CC1(C)CCc2cc(S(=O)(=O)N(CC(=O)O)Cc3cccc(Oc4ccccc4)c3)ccc2O1,355
2,CC1(C)CCc2cc(S(=O)(=O)N(CC(=O)O)Cc3ccc(Oc4ccc(C(F)(F)F)cn4)cc3)ccc2O1,743
3,CC1(C)CCc2cc(S(=O)(=O)N(CC(=O)O)Cc3ccc(Oc4ccccc4)cc3)ccc2O1,124

# Target: T6, Monoacylglycerol lipase ABHD6 (Mus musculus) (UniProt Q8R2Y0)
# T6 sequence (whole entry): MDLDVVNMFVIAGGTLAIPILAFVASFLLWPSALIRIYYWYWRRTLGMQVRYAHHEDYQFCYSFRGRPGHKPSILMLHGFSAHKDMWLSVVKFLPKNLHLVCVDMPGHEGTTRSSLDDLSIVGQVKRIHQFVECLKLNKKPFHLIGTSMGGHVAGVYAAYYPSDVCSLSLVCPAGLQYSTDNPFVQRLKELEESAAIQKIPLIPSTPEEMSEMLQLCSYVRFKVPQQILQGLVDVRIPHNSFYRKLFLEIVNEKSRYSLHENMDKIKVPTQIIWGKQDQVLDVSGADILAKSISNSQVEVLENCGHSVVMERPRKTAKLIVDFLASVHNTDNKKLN
# Experiment: Inhibition of TAMRA-FP labeling of ABHD6 in mouse brain homogenates at 20 uM by activity based protein profiling assay
# Type: tissue-based
# Conditions: in the assay text read “MB064” for “TAMRA-FP”
# How it was run: (§5)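 Mouse brain membrane proteome (2.0 mg/mL) preincubated 30 min at rt with inhibitor or DMSO vehicle, then labeled 15 min at rt with ABP 1 (250 nM final) or TAMRA-FP (500 nM final). Gel-based read-out: lane band intensity corrected for total protein loading by Coomassie stain, vehicle set to 100%.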
row,Structure (SMILES),inhibition
1,CC1(C)CCc2cc(S(=O)(=O)N(CC(=O)O)Cc3cccc(Oc4ccccc4)c3)ccc2O1,Active
2,CC1(C)CCc2cc(S(=O)(=O)N(CC(=O)O)Cc3ccc(Oc4ccc(C(F)(F)F)cn4)cc3)ccc2O1,Active
3,CC1(C)CCc2cc(S(=O)(=O)N(CC(=O)O)Cc3ccc(Oc4ccccc4)cc3)ccc2O1,Active

# Species: Mus musculus
# Experiment: Inhibition of MAGL labeling in mouse brain homogenates at 20 uM by activity based protein profiling assay
# Type: tissue-based
# Conditions: not given
# How it was run: as §5
row,Structure (SMILES),inhibition
1,CC1(C)CCc2cc(S(=O)(=O)N(CC(=O)O)Cc3cccc(Oc4ccccc4)c3)ccc2O1,inactive
2,CC1(C)CCc2cc(S(=O)(=O)N(CC(=O)O)Cc3ccc(Oc4ccc(C(F)(F)F)cn4)cc3)ccc2O1,inactive
3,CC1(C)CCc2cc(S(=O)(=O)N(CC(=O)O)Cc3ccc(Oc4ccccc4)cc3)ccc2O1,inactive
